Data set [1] is filed under the species Homo sapiens. Description: Inhibition of human recombinant synovial PLA2 by at 5 uM. The essentials: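 Single peptide concentration of 5 µM against purified human synovial type IIA sPLA2 (0.85 pmol), with [3H]arachidonate-labeled E. coli membranes as substrate in 100 mM Tris-HCl, 25 mM CaCl2, pH 7.5. Released label was counted by liquid scintillation, in triplicate. Results are % inhibition relative to enzyme preincubated with buffer alone; groups were compared by one-way ANOVA with Dunnett's test.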

A short description of data set [2]: Inhibition of human recombinant synovial PLA2. The gist of the method:
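Purified human synovial type IIA sPLA2 (0.85 pmol) was preincubated with peptide (1-250 range) and then reacted with [3H]arachidonate-labeled E. coli membranes in 100 mM Tris-HCl, 25 mM CaCl2, pH 7.5. Released [3H]arachidonate was counted by liquid scintillation, in triplicate. IC50 (mean ± SD) was obtained from sigmoid curves by nonlinear regression of % inhibition versus buffer-only control.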

The species entered for data set [3] is Homo sapiens. Description: Inhibition of IL-1-beta-induced MMP2 levels in human RASFs after 1 hr by ELISA. Format: functional. The essentials:
(§1)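 Primary synovial fibroblasts from three RA knee-replacement patients, passages 3-8, grown to confluence and serum-starved 16 h. Cells were preincubated 1 h at 37 °C with 5 µM peptide or vehicle (0.1% DMSO final), then given hrIL-1β 10 ng/mL for 24 h. Supernatants were stored at -20 °C, and type IIA sPLA2 or MMP-1/-2/-9 was measured by ELISA in triplicate.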

The species entered for data set [4] is Homo sapiens. In words: Inhibition of IL-1-beta-induced MMP1 levels in human RASFs after 1 hr by ELISA. Format: functional. The essentials:
as §1
Background: An ELISA detects its analyte on a solid surface through an enzyme-linked reagent.

Data set [5] is filed under the species Homo sapiens. In words: Effect on IL-1-beta-stimulated TIMP2 production in human RASFs. Format: functional.
Data set [6] is filed under the species Homo sapiens. In words: Inhibition of IL-1-beta-induced MMP9 levels in human RASFs after 1 hr by ELISA. It is filed as functional. The gist of the method: as §1
Data set [7] in a line: Toxicity against human RASF at 1 to 10 uM after 24 hrs. The gist of the method:
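Primary RA synovial fibroblasts (passages 3-8) were exposed to peptide at 1, 5 and 10 µM for 24 h. Viability was read by the XTT cell proliferation assay.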

The species entered for data set [8] is Homo sapiens. In words: Inhibition of IL-1-beta-induced sPLA2 production in human RASFs at 5 uM by ELISA. Format: functional. The gist of the method:
as §1

For data set [9], the species on record is Homo sapiens. Description: Inhibition of IL-1-beta-induced MMP2 gene expression in human RASFs by QRT-PCR. It is filed as functional. The gist of the method: (§2)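 Primary synovial fibroblasts from three RA patients (passages 3-8), grown to confluence in DMEM/10% FBS and serum-starved 16 h. Preincubated 1 h with 5 µM peptide or vehicle (0.1% DMSO final), then stimulated 24 h with hrIL-1β 10 ng/mL. Cells from 3 flasks pooled per group, total RNA isolated and DNase-treated, then transcripts quantified by qRT-PCR. Unstimulated cells served as controls.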

The species entered for data set [10] is Homo sapiens. In words: Inhibition of IL-1-beta-induced MMP1 gene expression in human RASFs by QRT-PCR. Format: functional. The gist of the method: as §2
The species entered for data set [11] is Homo sapiens. Description: Inhibition of IL-1-beta-induced sPLA2 production in human RASFs by ELISA. Format: functional. The essentials:
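RA synovial fibroblasts (passages 3-8, serum-starved 16 h) were preincubated 1 h at 37 °C with peptide (1, 2.5, 5 or 10 µM) or vehicle (0.1% DMSO final), then cultured a further 24 h with or without IL-1β 10 ng/mL. Supernatant sPLA2-IIA was measured by EIA in triplicate; mean ± SD from a representative of three RASF lines.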

Data set [12] is filed under the species Oryctolagus cuniculus. Description: Inhibition of IL-1-beta-induced sPLA2 gene expression in rabbit HIG82 cells by QRT-PCR. Format: functional, cell-based. The essentials:
(§3)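 Rabbit HIG-82 fibroblast-like synoviocytes were grown in Ham's F-12/10% FBS to 80% confluence. They were serum-starved 2 h with or without 5 µM peptide; controls got medium or vehicle (0.1% DMSO). Cells were then stimulated 24 h with rhIL-1β 5 ng/mL, washed in cold PBS, RNA extracted, and transcripts measured by qRT-PCR.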

Data set [13] is filed under the species Oryctolagus cuniculus. Description: Inhibition of IL-1-beta-induced TIMPs gene expression in rabbit HIG82 cells by QRT-PCR. Format: functional, cell-based. The essentials:
as §3

The species named for data set [14] is Homo sapiens. Description: Inhibition of IL-1-beta-induced sPLA2 gene expression in human RASFs by QRT-PCR. It is filed as functional. The gist of the method:
as §2

For data set [15], the species on record is Oryctolagus cuniculus. In words: Inhibition of IL-1-beta-induced MMP2 gene expression in rabbit HIG82 cells by QRT-PCR. It is filed as functional, cell-based. The gist of the method:
as §3

Data set [16] is filed under the species Oryctolagus cuniculus. Description: Inhibition of IL-1-beta-induced MMP9 gene expression in rabbit HIG82 cells by QRT-PCR. It is filed as functional, cell-based. The essentials:
as §3

The species named for data set [17] is Oryctolagus cuniculus. In words: Inhibition of IL-1-beta-induced MMP1 gene expression in rabbit HIG82 cells by QRT-PCR. It is filed as functional, cell-based. The essentials:
as §3

The species named for data set [18] is Homo sapiens. Description: Inhibition of IL-1-beta-induced MMP9 gene expression in human RASFs by QRT-PCR. It is filed as functional. The essentials: as §2
The species entered for data set [19] is Homo sapiens. Description: Inhibition of IL-1-beta-induced TIMPs gene expression in human RASFs by QRT-PCR. Format: functional. The gist of the method:
as §2

Activity calls are given as the source filed them. The calls are words filed in the database; no cut-off is given here.

What is called inhibition is the share of the control response that was lost under treatment. Usually IC50 stands for the concentration at which inhibition is half-maximal. In the case of H-LGRVDIHVWDGVY-OH, in the data set filed under Homo sapiens [1], the inhibition amounted to 48.7%. Besides, the IC50 in data set [2] came out at 5.95 µM.

Turning to H-LGRVDIHVWDGV-OH, in the data set filed under Homo sapiens [1], the inhibition was found to be 34.2%.

Regarding `CCc1c(C(=O)C(N)=O)c2c(OCC(=O)O)cccc2n1Cc1ccccc1` [VARESPLADIB], the outcome in the data set filed under Homo sapiens [3], in the data set filed under Homo sapiens [4], in the data set listed under Homo sapiens [6] and in the data set listed under Homo sapiens [8] was Active. In the data set filed under Homo sapiens [5], the outcome was inactive. Besides, the Activity entry in data set [7] was “Non-toxic”.

For the compound `CC[C@H](C)[C@@H](NC(=O)[C@H](CC(=O)O)NC(=O)[C@@H](NC(=O)[C@@H](N)CCCNC(=N)N)C(C)C)C(=O)N[C@@H](Cc1cnc[nH]1)C(=O)N[C@H](C(=O)N[C@@H](Cc1c[nH]c2ccccc12)C(=O)N[C@@H](CC(=O)O)C(=O)NCC(=O)N[C@H](C(=O)O)C(C)C)C(C)C`, in the data set listed under Homo sapiens [1], the inhibition was determined as 59.5%. The IC50 in [2] amounted to 3.67 µM.

As for H-LGRVDIHVWDGVYIR-OH, the inhibition in the data set listed under Homo sapiens [1] was 51%. Further, the IC50 in [2] came to 5.75 µM.

As for H-VDIHVWDGVVDIHVWDGV-OH, the outcome in the data set listed under Homo sapiens [9], in the data set filed under Homo sapiens [10], in the data set listed under Homo sapiens [3], in the data set listed under Homo sapiens [4], in the data set filed under Oryctolagus cuniculus [12] and in the data set filed under Homo sapiens [14] was Active. The outcome in the data set listed under Homo sapiens [6], in the data set filed under Oryctolagus cuniculus [15], in the data set filed under Oryctolagus cuniculus [16], in the data set listed under Oryctolagus cuniculus [17], in the data set listed under Homo sapiens [18] and in the data set listed under Homo sapiens [8] was Active. Further, the Activity entry is “Dose-dependent effect” in the data set filed under Homo sapiens [11] and “Non-toxic” in [7]. Further, in the data set listed under Homo sapiens [1], the inhibition turned out to be 74.5%. For the same compound, the outcome in the data set filed under Oryctolagus cuniculus [13], in the data set filed under Homo sapiens [5] and in the data set filed under Homo sapiens [19] was inactive. Further, the concentration for half-maximal inhibition (IC50) in [2] is 1.19 µM.

Take H-LGRVDIHVWDGVYI-OH: the inhibition in the data set filed under Homo sapiens [1] came to 49.7%. Besides, in [2], the IC50 was found to be 5.8 µM.

With `CC[C@H](C)[C@@H](NC(=O)[C@@H](N)CC(=O)O)C(=O)N[C@@H](Cc1cnc[nH]1)C(=O)N[C@H](C(=O)N[C@@H](Cc1c[nH]c2ccccc12)C(=O)N[C@@H](CC(=O)O)C(=O)NCC(=O)N[C@H](C(=O)O)C(C)C)C(C)C`, the inhibition in the data set listed under Homo sapiens [1] stood at 45.9%. The IC50 in [2] was 5.75 µM.

Consider H-VDIHVWAGV-OH, for which the inhibition in the data set filed under Homo sapiens [1] came to 48.5%. Also, the IC50 in [2] turned out to be 5.45 µM.

H-VDIHVWEGV-OH: the inhibition in the data set filed under Homo sapiens [1] was 57.6%. Moreover, the IC50 in data set [2] is 4.95 µM.

Consider H-LGRVDIHVWDGVYIRG-OH, for which, in the data set listed under Homo sapiens [1], the inhibition was found to be 52.4%. The IC50 in [2] amounted to 5.6 µM.

Regarding `CC[C@H](C)[C@@H](NC(=O)[C@H](CC(=O)O)NC(=O)[C@@H](NC(=O)[C@H](CCCNC(=N)N)NC(=O)CN)C(C)C)C(=O)N[C@@H](Cc1cnc[nH]1)C(=O)N[C@H](C(=O)N[C@@H](Cc1c[nH]c2ccccc12)C(=O)N[C@@H](CC(=O)O)C(=O)NCC(=O)N[C@H](C(=O)O)C(C)C)C(C)C`, the inhibition in the data set listed under Homo sapiens [1] is 14.2%.

As to H-LGRVDIHVWDGVYIRGR-OH, the inhibition in the data set filed under Homo sapiens [1] was 55.6%. In data set [2], the IC50 came to 5.3 µM.

Take `CC[C@H](C)[C@@H](NC(=O)[C@H](CC(=O)O)NC(=O)[C@@H](N)C(C)C)C(=O)N[C@@H](Cc1cnc[nH]1)C(=O)N[C@H](C(=O)N[C@@H](Cc1c[nH]c2ccccc12)C(=O)N[C@@H](CC(=O)O)C(=O)NCC(=O)N[C@H](C(=O)O)C(C)C)C(C)C`: the inhibition in the data set listed under Homo sapiens [1] was found to be 56.4%. In addition, in data set [2], the IC50 was 3.8 µM.

In the case of H-VDIHVWSGV-OH, the inhibition in the data set filed under Homo sapiens [1] worked out at 52.5%. In data set [2], the 50% inhibitory concentration (IC50) was found to be 5.25 µM.

On to H-IHVWDGV-OH, for which the inhibition in the data set filed under Homo sapiens [1] stood at 35.4%. For the same compound, in data set [2], the 50% inhibitory concentration (IC50) turned out to be 6.21 µM.

The record behind these values is ChEMBL document CHEMBL1138293, “Novel peptide inhibitors of human secretory phospholipase A2 with antiinflammatory activity: solution structure and molecular modeling” (J Med Chem, 2007).
